Data on 1 molecule can be found in PMC6440450 (International Journal of Nanomedicine, 2019).

Read-outs that look alike come from different tables or passages of the source.

The test system of data set [1] is human erythroleukemia cell line (HEL). The data set can be described thus: In vitro cell proliferation. The format is cell-based. The settings on record: 72 hours exposure. In outline:
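HEL cells were seeded at 5×10^3/well and treated 24 h later for 72 h. Doses were 12.5–2,500 nM for the lipid prodrug (free or nanocapsule-loaded) and 5–1,000 nM for the parent nucleoside; blank nanocapsules were excipient-matched. Pellets were frozen at −80°C for ≥48 h, then read by CyQuant. Medium-only wells defined 100% viability. Three independent experiments in quadruplicate; Mann–Whitney test.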

Another data set has as its system HEL cells. The data set can be described thus: Cell-cycle analysis. The data set is classed as cell-based, human. The settings on record: 72 hours, decitabine solution 1,000 nM. In outline:
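HEL cells (RPMI 1640, 10% FBS, 1% antibiotics, 37°C, 5% CO2) were seeded at 5×10^4/well. After 24 h, they were treated with the test compound solution (1,000 nM), prodrug-loaded lipid nanocapsules (2,500 nM), excipient-matched blank nanocapsules or medium for 72 h. Cells were ethanol-fixed (70%, cold) and stained 15 min in the dark with 40 µg/mL propidium iodide plus 100 µg/mL RNase A. Phases were fitted by the Dean Jett Fox model. n=3 plates in triplicate; Mann–Whitney versus medium.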

The conditions of data set [2]: decitabine solution, human plasma, same conditions, after 6 hours; cited from earlier work.
The conditions of data set [3]: phosphate buffer, 37°C, after 24 hours; cited from earlier work.
The conditions of data set [4]: cited from earlier work.

Regarding `Nc1ncn([C@H]2C[C@H](O)[C@@H](CO)O2)c(=O)n1` [Decitabine], the “Concentration above which cell viability decreased” value in data set [1] is given as “above 50 nM”. Moreover, the “Cells arrested in G2/M” value in the data set with HEL cells turned out to be 17.2%. Moreover, the figures for the Initial concentration recovered in data set [2] and in data set [3] were less than 40% and less than 50%, respectively. Further, in data set [4], the Half-life in plasma is 15 to 25 min.
